Reference: ChEMBL document CHEMBL1944595, “1,4-diarylpiperazines and analogs as anti-tubercular agents: synthesis and biological evaluation” (Eur J Med Chem, 2012)

Tests used:
[1] = Cytotoxicity against human HepG2/C3A cells after 24 hrs by neutral red assay; type: cell-based
Summary of the method: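 C3A cells seeded at 40 000 per well and allowed to recover. Exposed 24 h at 37 °C, 5% CO2 to serial dilutions in DMEM + 10% FCS, tested from 10 to 0.1. Then 3 h neutral red uptake, extracted with ethanol/acetic acid, OD read at 530 nm with 620 nm reference. NI50 is the concentration reducing uptake by 50%.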

[2] = Selectivity index, ratio of IC50 for human HepG2/C3A cells to MIC for Mycobacterium tuberculosis H37Rv; type: functional
Summary of the method: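 Selectivity index calculated as C3A neutral red NI50 (24 h) divided by the H37Rv luminometric MIC50.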

| SMILES | IC50 [1] | Selectivity Index [2] |
| --- | --- | --- |
| CCCCCCCCCCCCNC(=N)c1ccc(N2CCN(c3ccccc3)CC2)cc1.Cl | 5.61 µM | 107.52 |
| CCCCNC(=N)c1ccc(N2CCN(c3ccccc3)CC2)cc1.Cl | 17.4 µM | 8.03 |
| CCCCCCCNC(=N)c1ccc(N2CCN(c3ccccc3)CC2)cc1.Cl | 5.21 µM | 57.2 |
| Cl.N=C(N)c1ccc(N2CCN(c3ccccc3)CC2)cc1 | 66.9 µM | 2.26 |
| CNC(=N)c1ccc(N2CCN(c3ccccc3)CC2)cc1.Cl | 71 µM | 4.45 |
| CCCCCNC(=N)c1ccc(N2CCN(c3ccccc3)CC2)cc1.Cl | 11.2 µM | 9.39 |
| CCCCCCCCNC(=N)c1ccc(N2CCN(c3ccccc3)CC2)cc1.Cl | 5.18 µM | 72.19 |
| CCCCCCNC(=N)c1ccc(N2CCN(c3ccccc3)CC2)cc1.Cl | 6.71 µM | 25.38 |
| CCCNC(=N)c1ccc(N2CCN(c3ccccc3)CC2)cc1.Cl | 27.5 µM | 3.92 |
| CCNC(=N)c1ccc(N2CCN(c3ccccc3)CC2)cc1.Cl | 41.7 µM | 3.49 |
